In ChEMBL document CHEMBL1799953, “Backbone cyclic peptide inhibitors of protein kinase B (PKB/Akt)” (J Med Chem, 2011):
pIC50: −log10 of the molar value. *1 amine or outer side, *2 acyl side, *3 side chain or, on linkers, in order; H or OH if unused. Where a SMILES comes first, the peptide text is derived from it. Bridges are numbered along the chain shown (N, C = ends). [ ]: non-standard residue; d: D form. NGly(3-aminopropyl) = O=C(CN(CCCN[*:3])[*:1])[*:2]; N(2-Aminoethyl)Gly = O=C(CN(CCN[*:3])[*:1])[*:2]; Gly(N-(CH2)6NH2) = NCCCCCCNCC(=O)O; Gly(N(CH2)3NH2) = NCCCNCC(=O)O; hLeu = CC(C)CC[C@H](N)C(=O)O; Nva = CCC[C@H](N)C(=O)O; Dap = NC[C@H](N)C(=O)O; CO = O=C([*:1])[*:2]; Nlys = NCCCCNCC(=O)O

Experiments:
[1] = target: T1, RAC-alpha serine/threonine-protein kinase (Homo sapiens, UniProt P31749); test: Inhibition of Akt using RPRTSSF peptide and [gamma32]ATP at 0.625 uM by cell-free radioactive assay relative to control
T1 sequence (P31749 whole entry): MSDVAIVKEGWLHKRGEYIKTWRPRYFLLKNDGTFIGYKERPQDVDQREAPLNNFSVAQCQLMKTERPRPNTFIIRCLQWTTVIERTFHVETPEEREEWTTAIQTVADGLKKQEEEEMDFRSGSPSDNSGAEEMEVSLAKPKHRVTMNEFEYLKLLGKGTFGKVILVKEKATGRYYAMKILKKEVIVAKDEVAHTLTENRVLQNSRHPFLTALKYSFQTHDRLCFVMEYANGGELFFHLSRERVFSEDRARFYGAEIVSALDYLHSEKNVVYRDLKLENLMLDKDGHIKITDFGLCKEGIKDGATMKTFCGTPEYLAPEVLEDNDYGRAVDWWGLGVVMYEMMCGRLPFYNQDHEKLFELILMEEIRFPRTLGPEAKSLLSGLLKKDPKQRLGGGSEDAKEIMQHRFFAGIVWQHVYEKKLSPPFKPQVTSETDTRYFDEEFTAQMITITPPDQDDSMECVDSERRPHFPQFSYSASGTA

[2] = target: T1, RAC-alpha serine/threonine-protein kinase; test: Inhibition of Akt using RPRTSSF peptide and [gamma32]ATP by cell-free radioactive assay
Method in brief: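 Same reaction: HisΔPHPKBEEEFlag (0.005 units), 50 mM Hepes pH 7.4, 0.1 mM EGTA, 0.1% 2-mercaptoethanol, 10 mM magnesium acetate, 3 μM RPRTSSF, 10 μM [γ32P]ATP. Peptide stock concentration determined by UV spectrophotometry; reference peptide run in every assay.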

Row | Structure (SMILES) | inhibition [1] [%] | pIC50 [2]
1 | CCC[C@@H]1NC(=O)[C@H](CCCNC(=N)N)NC(=O)CNCCNC(=O)NCCN(CC(N)=O)C(=O)[C@H](CCC(C)C)NC(=O)[C@H](CN)NC(=O)[C@H](Cc2ccc(O)cc2)NC1=O (H-[N(2-Aminoethyl)Gly]R[Nva]Y[Dap][hLeu][N(2-Aminoethyl)Gly]-NH2; linker 1-7 via CO) | 64 | 6.41
2 | CCC[C@H](NC(=O)[C@H](CCCNC(=N)N)NC(=O)CN(CCCCN)C(=O)[C@@H](N)CCCNC(=N)N)C(=O)N[C@@H](Cc1ccc(O)cc1)C(=O)N[C@@H](CN)C(=O)N[C@@H](CCC(C)C)C(=O)N(CCCN)CC(N)=O (H-R[Nlys]R[Nva]Y[Dap][hLeu][Gly(N(CH2)3NH2)]-NH2) | 91 | 6.82
3 | CCC[C@H](NC(=O)[C@H](CCCNC(=N)N)NC(=O)CN(CCCCN)C(=O)[C@@H](N)CCCNC(=N)N)C(=O)N[C@@H](Cc1ccc(O)cc1)C(=O)N[C@@H](CN)C(=O)N[C@@H](CCC(C)C)C(=O)N(CCCCN)CC(N)=O (H-R[Nlys]R[Nva]Y[Dap][hLeu][Nlys]-NH2) | 91 | 6.89
4 | CCC[C@H](NC(=O)[C@H](CCCNC(=N)N)NC(=O)CN(CCCN)C(=O)[C@@H](N)CCCNC(=N)N)C(=O)N[C@@H](Cc1ccc(O)cc1)C(=O)N[C@@H](CN)C(=O)N[C@@H](CCC(C)C)C(=O)N(CCCN)CC(N)=O (H-R[Gly(N(CH2)3NH2)]R[Nva]Y[Dap][hLeu][Gly(N(CH2)3NH2)]-NH2) | 90 | 6.89
5 | CCC[C@@H]1NC(=O)[C@H](CCCNC(=N)N)NC(=O)CNCCCNC(=O)NCCN(CC(N)=O)C(=O)[C@H](CCC(C)C)NC(=O)[C@H](CN)NC(=O)[C@H](Cc2ccc(O)cc2)NC1=O (H-[NGly(3-aminopropyl)]R[Nva]Y[Dap][hLeu][N(2-Aminoethyl)Gly]-NH2; linker 1-7 via CO) | 84 | 6.62

The next lines start with the values.

Row | inhibition [1] [%] | pIC50 [2] | Structure (SMILES)
6 | 87 | 6.96 | CCC[C@H](NC(=O)[C@H](CCCNC(=N)N)NC(=O)CN(CCCCCCN)C(=O)[C@@H](N)CCCNC(=N)N)C(=O)N[C@@H](Cc1ccc(O)cc1)C(=O)N[C@@H](CN)C(=O)N[C@@H](CCC(C)C)C(=O)N(CCCN)CC(N)=O (H-R[Gly(N-(CH2)6NH2)]R[Nva]Y[Dap][hLeu][Gly(N(CH2)3NH2)]-NH2)
7 | 96 | 6.89 | CCC[C@H](NC(=O)[C@H](CCCNC(=N)N)NC(=O)CN(CCCN)C(=O)[C@@H](N)CCCNC(=N)N)C(=O)N[C@@H](Cc1ccc(O)cc1)C(=O)N[C@@H](CN)C(=O)N[C@@H](CCC(C)C)C(=O)N(CCCCN)CC(N)=O (H-R[Gly(N(CH2)3NH2)]R[Nva]Y[Dap][hLeu][Nlys]-NH2)
